{
  "source": "paper PMC7468331",
  "about": "(Acta Pharmacologica Sinica, 2019)",
  "tested_on": "HFD-induced obese mice",
  "test": "HFD-induced obese mice",
  "assay_type": "in vivo, C57BL/6J male mice",
  "details": "HFD-fed mice",
  "procedure,_shortened": "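Male C57BL/6J mice, 5 weeks old, SPF, 12 h light/dark cycle, were fed high-fat diet. After 10 weeks they were randomised to daily gavage with vehicle, test compound (25 or 50 mg/kg) or reference ACC inhibitor (50 mg/kg) to week 22, with food intake and weight recorded weekly. Liver read-outs: H&E, Oil red O, sirius red, F4/80 immunofluorescence, α-SMA IHC, qPCR (ΔΔCt, 18S) and Western blot (β-actin).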",
  "data": [
    {"smiles": "Cc1nc2ccc(C(=O)N3CCC4(CC3)CC(=O)c3c(cnn3C(C)C)C4)cc2[nH]1", "note": "[PF-05175157]", "values": [
      {"measurement": "activation of macrophages (liver F4/80)", "setting": "50 mg/kg ig daily", "result": "failed to prevent"},
      {"measurement": "Col1a1 gene expression and collagen accumulation in the liver", "setting": "ig daily, sirius red staining", "result": "not observed"}
    ]}
  ]
}
